Data from ChEMBL document CHEMBL1132224, “Synthesis and in vitro multidrug resistance modulating activity of a series of dihydrobenzopyrans and tetrahydroquinolines” (J Med Chem, 1999).

Assays:
[1] = Partition coefficient (logP); type: physicochemical; conditions: octanol/water
Method in brief: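 Computed, not measured: fragmentation method of Ghose et al. on a topological basis. Structures built and minimized with the MM2 force field. Conformation-independent log P values.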

[2] = Lipophilicity (log kw value) was determined; type: physicochemical; conditions: reversed-phase HPLC, methanol/buffer pH 7.4
Method in brief: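 Reversed-phase HPLC on an RP-8 column (5 µm), eluent methanol/aqueous phase adjusted to pH 7.4 with 1/60 M Soerensen buffer, detection at 254 nm. log k′ measured at 70%, 60% and 50% methanol, then extrapolated to 0% methanol by linear regression to give log kw.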

CCRF-CEM = assay: The compound was tested for inhibition of P-glycoprotein mediated daunomycin efflux in multidrug resistant CCRF-CEM vcr1000 cells.; type: functional, cell-based; conditions: Homo sapiens
Method in brief: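 Vincristine-selected CCRF-CEM vcr1000 T-lymphoblasts grown in RPMI1640 with 10% FCS, selecting agent removed at least 1 week before use. Cells at 1 × 10^6/mL preloaded with 3.2 µM daunomycin (final) for 30 min at 37 °C, pelleted, then resuspended in 37 °C medium with modulator (eight concentrations, 1:2.5 dilutions, 3 nM–500 µM range). Samples taken at 0, 60, 120, 180 and 240 s into ice-cold stop medium containing verapamil (10 µg/mL final). An exponential fit gives the first-order rate constant (Vmax/Km) as the slope at time zero. Efflux in parental CCRF-CEM cells, set to equal initial fluorescence, is subtracted as passive diffusion. EC50 comes from Vmax/Km versus concentration, as mean ± SD of at least three independent experiments.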

With Cc1ccc(C(=O)O[C@H]2[C@H](C)Nc3ccccc3[C@@H]2N2CCCC2)cc1 the logP [1] was 3.92, the Log kw [2] was 5.47 and the EC50 (CCRF-CEM) was 5.64 µM.

For CCN(CC)CCCC(C)N[C@H]1c2ccccc2N[C@@H](C)[C@@H]1OC(=O)c1ccc(C)cc1 (stereo partly drawn), the logP [1] was 4.78 and the EC50 (CCRF-CEM) was 0.34 µM.

For CC(C)(C)OC(=O)CN[C@H]1c2cc(C#N)ccc2OC(C)(C)[C@@H]1O, the logP [1] was 1.79 and the EC50 (CCRF-CEM) was 46.8 µM.

Cc1ccc(C(=O)N2c3ccccc3[C@H](N3CCN(Cc4ccccc4)CC3)[C@@H](O)[C@@H]2C)cc1 showed a logP [1] of 4.51, a Log kw [2] of 6.1 and an EC50 (CCRF-CEM) of 0.43 µM.

CC1(C)Oc2ccc(C#N)cc2[C@H](NCc2ccccc2)[C@H]1O showed a logP [1] of 3.12, a Log kw [2] of 4.35 and an EC50 (CCRF-CEM) of 59.1 µM.

Cc1ccc(C(=O)N2c3ccccc3[C@H](N3CCCC3)[C@@H](O)[C@@H]2C)cc1 showed a logP [1] of 3.34, a Log kw [2] of 4.2 and an EC50 (CCRF-CEM) of 7.98 µM.

CCN(CC)CCCC(C)N[C@H]1c2ccccc2N(C(=O)c2ccc(C)cc2)[C@@H](C)[C@@H]1O (stereo partly drawn) gave a logP [1] of 4.2 and an EC50 (CCRF-CEM) of 1.96 µM.

For CN[C@H]1c2cc(C#N)ccc2OC(C)(C)[C@@H]1O, the logP [1] was 1.24 and the EC50 (CCRF-CEM) was 1430 µM.

With Cc1ccc(C(=O)N2c3ccccc3[C@H](NCc3ccccc3)[C@@H](O)[C@@H]2C)cc1 the logP [1] was 4.52, the Log kw [2] was 5.38 and the EC50 (CCRF-CEM) was 3.26 µM.

CC(C)(C)OC(=O)CN(Cc1ccccc1)[C@H]1c2cc(C#N)ccc2OC(C)(C)[C@@H]1O showed a logP [1] of 3.76 and an EC50 (CCRF-CEM) of 2.43 µM.

CC1(C)Oc2ccc(C#N)cc2[C@H](N2CCN(Cc3ccccc3)CC2)[C@H]1O showed a logP [1] of 3.11, a Log kw [2] of 5.53 and an EC50 (CCRF-CEM) of 0.64 µM.
